According to ChEMBL document CHEMBL1240487, “Discovery of a potent, selective, and orally bioavailable pyridinyl-pyrimidine phthalazine aurora kinase inhibitor” (J Med Chem, 2010):

What was measured:
[1] = target: RAC-alpha serine/threonine-protein kinase (Homo sapiens, UniProt P31749); assay: Inhibition of PKBalpha by HTRF assay
Procedure, shortened: (§1)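 Enzyme inhibition was run with ATP at its Km for each kinase. Values are averages of at least two determinations.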

[2] = target: Insulin-like growth factor 1 receptor (Homo sapiens, UniProt P08069); assay: Inhibition of IGFR1 by HTRF assay; procedure, shortened: as §1
Sequence of Insulin-like growth factor 1 receptor (P08069 31-736 limits assumed): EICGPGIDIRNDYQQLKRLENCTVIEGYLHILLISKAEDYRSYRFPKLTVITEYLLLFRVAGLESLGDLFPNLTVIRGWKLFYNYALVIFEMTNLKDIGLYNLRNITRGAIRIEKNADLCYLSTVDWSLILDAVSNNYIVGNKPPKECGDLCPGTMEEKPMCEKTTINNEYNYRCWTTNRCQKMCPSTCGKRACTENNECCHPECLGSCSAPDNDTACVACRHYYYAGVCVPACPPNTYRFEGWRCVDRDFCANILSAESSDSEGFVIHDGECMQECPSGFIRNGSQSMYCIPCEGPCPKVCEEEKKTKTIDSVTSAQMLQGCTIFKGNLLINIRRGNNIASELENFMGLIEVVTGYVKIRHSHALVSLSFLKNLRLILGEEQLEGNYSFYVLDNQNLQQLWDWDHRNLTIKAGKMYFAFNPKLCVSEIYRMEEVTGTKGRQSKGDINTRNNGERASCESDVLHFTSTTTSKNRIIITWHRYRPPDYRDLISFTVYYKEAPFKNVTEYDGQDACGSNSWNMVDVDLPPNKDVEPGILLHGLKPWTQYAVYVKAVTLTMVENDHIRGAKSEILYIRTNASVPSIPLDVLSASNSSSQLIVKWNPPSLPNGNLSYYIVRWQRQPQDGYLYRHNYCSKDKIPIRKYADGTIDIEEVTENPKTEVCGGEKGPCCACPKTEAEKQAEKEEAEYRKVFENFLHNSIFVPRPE
Sequence of Insulin-like growth factor 1 receptor (P08069 741-1367 limits assumed): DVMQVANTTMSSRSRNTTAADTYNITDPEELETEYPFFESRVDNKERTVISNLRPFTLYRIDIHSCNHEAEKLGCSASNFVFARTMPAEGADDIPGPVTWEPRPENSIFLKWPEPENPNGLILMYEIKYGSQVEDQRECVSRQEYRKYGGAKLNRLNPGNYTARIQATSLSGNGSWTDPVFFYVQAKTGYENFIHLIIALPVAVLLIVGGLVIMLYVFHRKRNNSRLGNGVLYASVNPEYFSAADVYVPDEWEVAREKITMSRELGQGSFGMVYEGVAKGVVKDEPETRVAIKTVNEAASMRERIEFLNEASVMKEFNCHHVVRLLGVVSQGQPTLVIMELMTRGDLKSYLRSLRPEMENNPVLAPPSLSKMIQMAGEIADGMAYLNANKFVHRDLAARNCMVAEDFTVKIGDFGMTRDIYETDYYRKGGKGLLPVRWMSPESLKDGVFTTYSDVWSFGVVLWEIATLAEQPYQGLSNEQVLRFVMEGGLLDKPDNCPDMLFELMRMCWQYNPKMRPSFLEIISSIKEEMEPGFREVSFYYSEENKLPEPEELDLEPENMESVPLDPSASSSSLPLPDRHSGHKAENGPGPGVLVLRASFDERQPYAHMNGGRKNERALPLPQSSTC

[3] = target: Mitogen-activated protein kinase 9 (Homo sapiens, UniProt P45984); assay: Inhibition of JNK2 by HTRF assay; procedure, shortened: as §1
Sequence of Mitogen-activated protein kinase 9 (P45984 whole entry): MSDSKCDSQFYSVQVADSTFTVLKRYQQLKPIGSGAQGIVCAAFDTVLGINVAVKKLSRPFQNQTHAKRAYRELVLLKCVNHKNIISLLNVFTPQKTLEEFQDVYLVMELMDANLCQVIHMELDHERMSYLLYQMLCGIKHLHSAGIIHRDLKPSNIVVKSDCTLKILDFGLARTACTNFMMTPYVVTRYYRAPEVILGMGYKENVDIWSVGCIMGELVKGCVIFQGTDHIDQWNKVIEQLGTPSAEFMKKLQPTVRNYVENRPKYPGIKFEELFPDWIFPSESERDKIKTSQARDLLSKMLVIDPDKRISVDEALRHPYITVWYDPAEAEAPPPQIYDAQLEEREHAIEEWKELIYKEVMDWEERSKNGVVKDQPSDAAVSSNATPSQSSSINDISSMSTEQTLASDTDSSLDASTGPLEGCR

[4] = target: T1, Aurora kinase A/Targeting protein for Xklp2 (Homo sapiens, UniProt O14965); assay: Inhibition of Aurora A/TPX2 (1-43) by HTRF assay; type: protein-complex assay; procedure, shortened: as §1
T1 sequence (O14965 whole entry): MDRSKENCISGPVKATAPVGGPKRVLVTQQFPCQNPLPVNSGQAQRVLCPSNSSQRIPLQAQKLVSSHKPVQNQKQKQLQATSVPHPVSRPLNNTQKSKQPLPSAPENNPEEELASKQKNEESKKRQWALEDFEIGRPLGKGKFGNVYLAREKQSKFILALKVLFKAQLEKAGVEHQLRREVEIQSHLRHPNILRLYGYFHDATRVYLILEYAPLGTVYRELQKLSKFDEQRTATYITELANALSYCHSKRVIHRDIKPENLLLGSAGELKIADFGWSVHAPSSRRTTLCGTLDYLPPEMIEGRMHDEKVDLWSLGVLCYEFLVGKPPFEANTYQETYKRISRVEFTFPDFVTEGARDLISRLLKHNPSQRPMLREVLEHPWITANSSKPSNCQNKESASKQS
T1 sequence (Q9ULW0 whole entry): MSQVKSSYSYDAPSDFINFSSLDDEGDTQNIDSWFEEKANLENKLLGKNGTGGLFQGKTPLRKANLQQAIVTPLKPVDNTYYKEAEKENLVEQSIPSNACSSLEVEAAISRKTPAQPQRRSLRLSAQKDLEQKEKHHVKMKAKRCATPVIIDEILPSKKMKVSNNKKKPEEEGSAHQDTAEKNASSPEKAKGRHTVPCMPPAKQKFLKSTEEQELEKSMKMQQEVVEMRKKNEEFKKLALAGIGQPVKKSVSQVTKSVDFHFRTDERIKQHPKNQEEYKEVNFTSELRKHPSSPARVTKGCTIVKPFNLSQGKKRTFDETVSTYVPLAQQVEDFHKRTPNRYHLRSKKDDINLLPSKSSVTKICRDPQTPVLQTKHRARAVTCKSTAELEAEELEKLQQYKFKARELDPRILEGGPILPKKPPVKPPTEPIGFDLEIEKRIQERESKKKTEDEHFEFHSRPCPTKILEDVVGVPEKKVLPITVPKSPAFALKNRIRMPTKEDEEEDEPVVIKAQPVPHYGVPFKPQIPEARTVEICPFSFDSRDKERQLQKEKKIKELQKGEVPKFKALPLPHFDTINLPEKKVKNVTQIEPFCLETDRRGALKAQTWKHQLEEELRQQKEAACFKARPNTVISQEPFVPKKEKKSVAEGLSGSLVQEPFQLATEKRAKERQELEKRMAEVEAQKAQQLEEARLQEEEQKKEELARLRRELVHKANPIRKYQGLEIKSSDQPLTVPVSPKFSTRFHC

[5] = target: Ribosomal protein S6 kinase beta-1 (Homo sapiens, UniProt P23443); assay: Inhibition of p70s6k by HTRF assay; procedure, shortened: as §1
Sequence of Ribosomal protein S6 kinase beta-1 (P23443 whole entry): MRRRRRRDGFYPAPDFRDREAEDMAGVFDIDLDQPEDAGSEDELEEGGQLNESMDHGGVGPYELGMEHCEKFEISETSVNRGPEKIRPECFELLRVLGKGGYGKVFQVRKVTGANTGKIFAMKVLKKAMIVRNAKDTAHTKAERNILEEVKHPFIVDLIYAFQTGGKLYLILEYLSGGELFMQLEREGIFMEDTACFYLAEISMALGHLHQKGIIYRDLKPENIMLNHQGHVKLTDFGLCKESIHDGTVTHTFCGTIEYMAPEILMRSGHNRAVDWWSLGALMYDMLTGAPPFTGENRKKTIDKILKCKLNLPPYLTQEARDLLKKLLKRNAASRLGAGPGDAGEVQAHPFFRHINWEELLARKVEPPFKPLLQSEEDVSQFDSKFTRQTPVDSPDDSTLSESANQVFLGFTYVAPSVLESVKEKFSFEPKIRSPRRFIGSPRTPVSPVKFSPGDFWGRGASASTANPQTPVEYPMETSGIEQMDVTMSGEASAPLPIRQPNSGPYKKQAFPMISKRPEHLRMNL

[6] = target: T2, Tyrosine-protein kinase JAK3 (Homo sapiens, UniProt P52333); assay: Inhibition of Jak3 by HTRF assay; procedure, shortened: as §1
T2 sequence (P52333 whole entry): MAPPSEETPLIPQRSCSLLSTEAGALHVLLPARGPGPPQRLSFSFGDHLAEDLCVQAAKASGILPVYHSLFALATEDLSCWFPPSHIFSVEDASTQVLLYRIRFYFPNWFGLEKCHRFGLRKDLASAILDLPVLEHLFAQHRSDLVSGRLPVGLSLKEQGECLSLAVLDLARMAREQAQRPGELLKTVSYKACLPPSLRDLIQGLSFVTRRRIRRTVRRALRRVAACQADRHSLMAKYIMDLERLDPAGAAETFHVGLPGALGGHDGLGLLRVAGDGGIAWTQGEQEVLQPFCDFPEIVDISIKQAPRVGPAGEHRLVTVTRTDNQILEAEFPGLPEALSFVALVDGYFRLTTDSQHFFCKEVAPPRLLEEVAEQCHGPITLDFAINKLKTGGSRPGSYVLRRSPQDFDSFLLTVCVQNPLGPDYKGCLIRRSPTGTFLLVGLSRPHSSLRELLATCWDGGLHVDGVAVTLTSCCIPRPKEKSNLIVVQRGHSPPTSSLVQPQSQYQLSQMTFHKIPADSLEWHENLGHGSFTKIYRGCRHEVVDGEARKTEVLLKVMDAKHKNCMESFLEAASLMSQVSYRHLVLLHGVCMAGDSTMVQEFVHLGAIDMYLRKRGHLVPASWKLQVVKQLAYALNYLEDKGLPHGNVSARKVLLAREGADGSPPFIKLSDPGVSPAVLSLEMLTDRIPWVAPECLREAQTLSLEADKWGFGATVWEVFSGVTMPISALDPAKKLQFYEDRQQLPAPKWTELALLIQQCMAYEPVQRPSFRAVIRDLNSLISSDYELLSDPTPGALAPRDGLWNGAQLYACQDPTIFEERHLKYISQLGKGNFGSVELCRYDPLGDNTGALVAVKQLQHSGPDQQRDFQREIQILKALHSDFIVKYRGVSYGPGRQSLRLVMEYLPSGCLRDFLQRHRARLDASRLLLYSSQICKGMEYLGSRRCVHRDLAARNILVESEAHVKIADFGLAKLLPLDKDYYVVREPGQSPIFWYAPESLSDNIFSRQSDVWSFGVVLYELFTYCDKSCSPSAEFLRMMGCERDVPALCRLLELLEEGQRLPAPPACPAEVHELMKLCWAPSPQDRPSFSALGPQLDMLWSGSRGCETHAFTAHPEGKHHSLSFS

[7] = target: Tyrosine-protein kinase JAK2 (Homo sapiens, UniProt O60674); assay: Inhibition of Jak2 by HTRF assay; procedure, shortened: as §1
Sequence of Tyrosine-protein kinase JAK2 (O60674 whole entry): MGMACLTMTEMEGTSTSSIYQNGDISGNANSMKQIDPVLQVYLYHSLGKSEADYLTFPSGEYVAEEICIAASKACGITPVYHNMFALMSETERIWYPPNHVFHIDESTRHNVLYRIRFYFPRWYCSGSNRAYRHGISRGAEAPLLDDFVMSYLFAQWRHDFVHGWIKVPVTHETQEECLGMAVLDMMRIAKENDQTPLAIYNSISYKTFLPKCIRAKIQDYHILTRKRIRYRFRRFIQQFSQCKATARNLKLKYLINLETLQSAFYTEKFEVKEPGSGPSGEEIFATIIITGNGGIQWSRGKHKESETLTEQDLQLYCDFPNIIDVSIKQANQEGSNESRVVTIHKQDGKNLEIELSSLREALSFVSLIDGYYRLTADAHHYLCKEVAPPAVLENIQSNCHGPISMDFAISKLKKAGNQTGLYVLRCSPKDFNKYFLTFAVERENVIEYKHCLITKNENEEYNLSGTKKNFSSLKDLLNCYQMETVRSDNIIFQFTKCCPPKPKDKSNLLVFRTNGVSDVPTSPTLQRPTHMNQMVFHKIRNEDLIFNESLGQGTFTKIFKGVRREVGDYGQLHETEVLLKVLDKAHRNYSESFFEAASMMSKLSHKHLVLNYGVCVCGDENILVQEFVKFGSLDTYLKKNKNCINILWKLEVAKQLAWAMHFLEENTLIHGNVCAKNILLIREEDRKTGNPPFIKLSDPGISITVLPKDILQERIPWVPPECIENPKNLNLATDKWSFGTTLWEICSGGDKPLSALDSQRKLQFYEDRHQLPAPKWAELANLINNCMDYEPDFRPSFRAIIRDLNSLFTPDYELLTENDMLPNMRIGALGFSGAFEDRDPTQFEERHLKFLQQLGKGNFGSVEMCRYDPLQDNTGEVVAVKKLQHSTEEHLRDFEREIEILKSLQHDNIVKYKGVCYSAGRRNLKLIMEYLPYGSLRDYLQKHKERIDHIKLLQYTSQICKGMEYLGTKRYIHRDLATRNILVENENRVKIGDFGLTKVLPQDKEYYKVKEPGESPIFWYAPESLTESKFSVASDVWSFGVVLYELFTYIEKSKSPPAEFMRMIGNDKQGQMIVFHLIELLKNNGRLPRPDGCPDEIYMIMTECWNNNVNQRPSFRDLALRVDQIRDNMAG

[8] = target: Cyclin-dependent kinase 5 (Homo sapiens, UniProt Q00535); assay: Inhibition of CDK5 by HTRF assay; procedure, shortened: as §1
[9] = target: Serine/threonine-protein kinase PLK1 (Homo sapiens, UniProt P53350); assay: Inhibition of PLK1 by HTRF assay; procedure, shortened: as §1
Sequence of Serine/threonine-protein kinase PLK1 (P53350 whole entry): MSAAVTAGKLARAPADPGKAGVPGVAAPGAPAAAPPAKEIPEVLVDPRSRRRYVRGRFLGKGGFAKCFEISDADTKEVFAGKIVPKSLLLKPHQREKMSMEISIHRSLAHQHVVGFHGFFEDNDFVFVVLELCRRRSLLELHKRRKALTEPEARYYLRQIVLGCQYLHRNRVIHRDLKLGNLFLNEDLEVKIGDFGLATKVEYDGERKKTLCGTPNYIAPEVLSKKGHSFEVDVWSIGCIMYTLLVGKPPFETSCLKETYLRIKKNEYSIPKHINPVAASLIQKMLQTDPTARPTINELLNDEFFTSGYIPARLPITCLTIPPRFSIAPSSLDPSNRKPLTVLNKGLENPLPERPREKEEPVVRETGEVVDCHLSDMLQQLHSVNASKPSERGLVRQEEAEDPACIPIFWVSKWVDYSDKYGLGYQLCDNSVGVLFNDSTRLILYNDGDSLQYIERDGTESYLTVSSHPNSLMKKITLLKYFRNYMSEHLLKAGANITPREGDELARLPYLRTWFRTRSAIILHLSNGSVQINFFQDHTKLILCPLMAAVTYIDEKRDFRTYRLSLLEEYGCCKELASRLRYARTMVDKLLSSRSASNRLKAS

[10] = target: Mitogen-activated protein kinase 3 (Homo sapiens, UniProt P27361); assay: Inhibition of Erk1 by HTRF assay; procedure, shortened: as §1
Aurora kinase B = Aurora kinase B (Homo sapiens, UniProt Q96GD4); assay: Inhibition of Aurora B by HTRF assay; procedure, shortened: as §1
Sequence of Aurora kinase B (Q96GD4 whole entry): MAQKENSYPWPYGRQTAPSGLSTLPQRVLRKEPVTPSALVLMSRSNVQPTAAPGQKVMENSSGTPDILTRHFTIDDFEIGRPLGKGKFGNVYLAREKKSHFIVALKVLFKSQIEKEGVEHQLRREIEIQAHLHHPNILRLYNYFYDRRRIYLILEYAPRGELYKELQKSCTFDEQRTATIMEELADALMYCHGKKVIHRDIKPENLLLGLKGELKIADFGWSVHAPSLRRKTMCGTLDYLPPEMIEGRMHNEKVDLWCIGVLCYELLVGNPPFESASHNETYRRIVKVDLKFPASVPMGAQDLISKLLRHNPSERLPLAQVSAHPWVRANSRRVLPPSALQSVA

Sequence of RAC-alpha serine/threonine-protein kinase (P31749 whole entry): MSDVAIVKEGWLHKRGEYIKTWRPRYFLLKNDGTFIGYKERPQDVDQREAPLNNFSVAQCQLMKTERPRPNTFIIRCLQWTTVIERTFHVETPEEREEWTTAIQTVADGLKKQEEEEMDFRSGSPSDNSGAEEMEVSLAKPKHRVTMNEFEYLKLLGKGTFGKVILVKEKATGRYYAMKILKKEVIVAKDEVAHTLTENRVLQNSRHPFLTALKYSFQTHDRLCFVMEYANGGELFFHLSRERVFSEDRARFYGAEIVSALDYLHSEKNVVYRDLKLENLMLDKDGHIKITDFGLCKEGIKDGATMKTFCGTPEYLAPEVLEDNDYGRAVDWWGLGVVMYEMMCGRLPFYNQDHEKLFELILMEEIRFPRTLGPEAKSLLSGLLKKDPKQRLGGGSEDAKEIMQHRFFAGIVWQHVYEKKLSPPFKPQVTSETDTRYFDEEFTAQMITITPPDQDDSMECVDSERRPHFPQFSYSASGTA

| IC50 [1] [nM] | IC50 [2] [nM] | IC50 [3] [nM] | IC50 [4] [nM] | IC50 [5] [nM] | IC50 [6] [nM] | IC50 [7] [nM] | IC50 [8] [nM] | IC50 [9] [nM] | IC50 [10] [nM] | IC50 (Aurora kinase B) [nM] | SMILES |
| --- | --- | --- | --- | --- | --- | --- | --- | --- | --- | --- | --- |
| > 25000 | > 25000 | > 25000 | 41 | > 25000 | > 25000 | > 25000 | > 25000 | > 25000 | > 25000 | 15 | CNc1nccc(-c2cccnc2Oc2ccc(Nc3nnc(-c4ccc(F)cc4)c4ccccc34)cc2)n1 |
| > 8000 | > 8000 | > 8000 | 586 | > 8000 | > 8000 | > 8000 | > 8000 | > 8000 | > 8000 | 66 | CNc1nccc(-c2cccnc2Oc2ccc(NC(=O)c3cccc(C(F)(F)F)c3)cc2C)n1 |
| > 1000 | > 1000 | > 1000 | 16 | > 1000 | > 1000 | > 1000 | > 1000 | > 1000 | > 1000 | 9 | CNc1nccc(-c2cccnc2Oc2ccc(NC(=O)c3ccccc3Nc3ccccc3)cc2)n1 |
